{"source": "ChEMBL document CHEMBL4406821", "about": "“Novel dual inhibitors targeting CDK4 and VEGFR2 synergistically suppressed cancer progression and angiogenesis” (Eur J Med Chem, 2019)", "key": {"[1]": {"test_system": "SiHa", "test": "Antitumor activity against human SiHa cells xenografted in NOD/SCID BALB/c mouse assessed as reduction in tumor weight at 10 to 40 mg/kg, po administered for 21 days", "format": "functional, organism-based"}, "[2]": {"biological_target": "PAS domain-containing serine/threonine-protein kinase (Homo sapiens) (UniProt Q96RG2)", "sequence (Q96RG2 whole entry, the tested form may be a part)": "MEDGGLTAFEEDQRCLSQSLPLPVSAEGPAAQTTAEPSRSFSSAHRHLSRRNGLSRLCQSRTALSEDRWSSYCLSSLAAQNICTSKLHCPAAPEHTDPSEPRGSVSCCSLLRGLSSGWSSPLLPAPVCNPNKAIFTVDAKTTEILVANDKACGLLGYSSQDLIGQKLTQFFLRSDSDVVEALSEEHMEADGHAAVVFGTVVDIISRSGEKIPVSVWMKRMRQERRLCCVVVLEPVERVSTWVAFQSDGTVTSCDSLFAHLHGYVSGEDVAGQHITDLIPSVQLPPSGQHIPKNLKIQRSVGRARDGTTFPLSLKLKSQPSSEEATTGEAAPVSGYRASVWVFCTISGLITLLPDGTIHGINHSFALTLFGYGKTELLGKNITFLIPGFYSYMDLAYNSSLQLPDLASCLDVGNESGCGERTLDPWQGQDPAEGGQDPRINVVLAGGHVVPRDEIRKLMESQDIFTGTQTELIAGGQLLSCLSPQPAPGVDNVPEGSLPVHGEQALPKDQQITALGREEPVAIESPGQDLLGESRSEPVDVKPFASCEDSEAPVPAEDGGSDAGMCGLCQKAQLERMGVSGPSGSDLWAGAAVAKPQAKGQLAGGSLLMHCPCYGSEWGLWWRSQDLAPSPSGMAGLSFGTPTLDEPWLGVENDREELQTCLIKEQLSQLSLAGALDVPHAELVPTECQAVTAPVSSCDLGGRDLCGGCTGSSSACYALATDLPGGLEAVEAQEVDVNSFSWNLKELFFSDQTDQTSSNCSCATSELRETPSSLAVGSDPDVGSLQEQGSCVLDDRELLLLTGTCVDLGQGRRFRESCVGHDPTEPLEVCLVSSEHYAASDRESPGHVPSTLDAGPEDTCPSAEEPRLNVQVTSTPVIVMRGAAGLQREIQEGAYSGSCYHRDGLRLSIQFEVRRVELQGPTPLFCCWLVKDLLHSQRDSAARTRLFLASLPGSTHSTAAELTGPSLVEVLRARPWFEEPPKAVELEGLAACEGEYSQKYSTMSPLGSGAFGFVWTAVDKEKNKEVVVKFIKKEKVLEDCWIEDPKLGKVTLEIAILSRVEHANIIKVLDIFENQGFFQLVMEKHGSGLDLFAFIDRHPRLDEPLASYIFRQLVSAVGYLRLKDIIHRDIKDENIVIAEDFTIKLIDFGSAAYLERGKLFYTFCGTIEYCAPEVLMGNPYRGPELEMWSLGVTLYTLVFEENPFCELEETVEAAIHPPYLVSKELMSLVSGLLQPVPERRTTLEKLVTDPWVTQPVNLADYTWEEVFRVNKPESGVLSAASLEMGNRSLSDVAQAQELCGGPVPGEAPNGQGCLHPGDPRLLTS", "test": "Inhibition of recombinant human PASK (995 to end residues) at 1 uM using KKLNRTLSFAEPG as substrate incubated for 40 mins in presence of [gamma-33P]-ATP by scintillation counting method relative to control"}, "[3]": {"test_system": "T47D", "test": "Induction of cell cycle arrest in human T47D cells assessed as accumulation in G2/M phase at 20 to 40 nM incubated for 36 hrs by propidium iodide staining based flow cytometry", "format": "functional", "summary_of_the_method": "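Cells were treated with graded concentrations for 36 h, then fixed overnight in 70% ice-cold ethanol at 4°C and resuspended in PBS. Staining used 50 µg/ml PI plus 5 µg/ml RNase at 37°C for 30 min. DNA content was analysed by FACS to give G0/G1, S and G2/M fractions.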"}, "[4]": {"biological_target": "Serine/threonine-protein kinase Nek9 (Homo sapiens) (UniProt Q8TD19)", "sequence (Q8TD19 whole entry, the tested form may be a part)": "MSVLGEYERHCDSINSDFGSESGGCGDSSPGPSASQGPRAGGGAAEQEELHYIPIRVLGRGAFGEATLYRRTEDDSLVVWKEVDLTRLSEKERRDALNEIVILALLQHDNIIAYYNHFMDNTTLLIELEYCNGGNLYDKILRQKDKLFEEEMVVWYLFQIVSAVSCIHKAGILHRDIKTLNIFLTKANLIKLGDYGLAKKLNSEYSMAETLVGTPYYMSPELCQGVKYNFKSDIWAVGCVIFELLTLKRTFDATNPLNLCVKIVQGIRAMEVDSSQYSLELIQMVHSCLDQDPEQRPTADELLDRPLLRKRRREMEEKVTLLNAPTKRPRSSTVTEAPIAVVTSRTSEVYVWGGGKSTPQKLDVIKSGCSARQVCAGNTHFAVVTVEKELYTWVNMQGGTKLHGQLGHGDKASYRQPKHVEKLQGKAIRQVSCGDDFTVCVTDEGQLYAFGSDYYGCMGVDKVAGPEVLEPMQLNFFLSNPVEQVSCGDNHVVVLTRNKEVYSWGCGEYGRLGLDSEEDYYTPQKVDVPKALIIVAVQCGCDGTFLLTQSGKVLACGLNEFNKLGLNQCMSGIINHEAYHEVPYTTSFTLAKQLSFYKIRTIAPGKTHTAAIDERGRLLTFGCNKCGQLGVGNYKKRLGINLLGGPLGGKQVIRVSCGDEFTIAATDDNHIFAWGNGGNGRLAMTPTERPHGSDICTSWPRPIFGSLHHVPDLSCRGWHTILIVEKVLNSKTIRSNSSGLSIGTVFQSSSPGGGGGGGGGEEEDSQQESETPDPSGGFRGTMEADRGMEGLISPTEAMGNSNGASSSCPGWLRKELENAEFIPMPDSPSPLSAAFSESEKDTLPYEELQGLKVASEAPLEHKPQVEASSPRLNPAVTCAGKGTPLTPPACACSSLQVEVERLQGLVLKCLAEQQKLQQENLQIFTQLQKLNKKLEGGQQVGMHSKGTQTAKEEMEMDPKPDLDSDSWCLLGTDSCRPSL", "test": "Inhibition of recombinant human NEK9 (1 to 324 residues) at 1 uM using myelin basic protein as substrate incubated for 40 mins in presence of [gamma-33P]-ATP by scintillation counting method relative to control"}, "[5]": {"test": "Half life in Sprague-Dawley rat at 10 mg/kg, po by HPLC-MS analysis", "format": "ADME, organism-based", "settings": "in vivo", "summary_of_the_method": "(§1)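 Rats fitted with jugular vein catheters for serial blood sampling. Compound dissolved in saline with 5% (v/v) DMSO and given as a single 10 mg/kg dose iv or po after an overnight fast, n = 5 per group. Plasma isolated at once and measured by HPLC with tandem MS detection. Parameters derived by noncompartmental fitting.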"}, "[6]": {"biological_target": "Dual specificity mitogen-activated protein kinase kinase 6 (Homo sapiens) (UniProt P52564)", "test": "Inhibition of recombinant human MKK6 (4 to end residues) at 1 uM using unactive SAPK2a as substrate incubated for 40 mins in presence of [gamma-33P]-ATP by scintillation counting method relative to control"}, "[7]": {"biological_target": "Serine/threonine-protein kinase 26 (Homo sapiens) (UniProt Q9P289)", "test": "Inhibition of recombinant human MST4 (4 to 304 residues) at 1 uM using RLGRDKYKTLRQIRQ as substrate incubated for 40 mins in presence of [gamma-33P]-ATP by scintillation counting method relative to control"}, "[8]": {"biological_target": "Mitogen-activated protein kinase kinase kinase 10 (Homo sapiens) (UniProt Q02779)", "sequence (Q02779 whole entry, looked up, the tested form may be a part)": "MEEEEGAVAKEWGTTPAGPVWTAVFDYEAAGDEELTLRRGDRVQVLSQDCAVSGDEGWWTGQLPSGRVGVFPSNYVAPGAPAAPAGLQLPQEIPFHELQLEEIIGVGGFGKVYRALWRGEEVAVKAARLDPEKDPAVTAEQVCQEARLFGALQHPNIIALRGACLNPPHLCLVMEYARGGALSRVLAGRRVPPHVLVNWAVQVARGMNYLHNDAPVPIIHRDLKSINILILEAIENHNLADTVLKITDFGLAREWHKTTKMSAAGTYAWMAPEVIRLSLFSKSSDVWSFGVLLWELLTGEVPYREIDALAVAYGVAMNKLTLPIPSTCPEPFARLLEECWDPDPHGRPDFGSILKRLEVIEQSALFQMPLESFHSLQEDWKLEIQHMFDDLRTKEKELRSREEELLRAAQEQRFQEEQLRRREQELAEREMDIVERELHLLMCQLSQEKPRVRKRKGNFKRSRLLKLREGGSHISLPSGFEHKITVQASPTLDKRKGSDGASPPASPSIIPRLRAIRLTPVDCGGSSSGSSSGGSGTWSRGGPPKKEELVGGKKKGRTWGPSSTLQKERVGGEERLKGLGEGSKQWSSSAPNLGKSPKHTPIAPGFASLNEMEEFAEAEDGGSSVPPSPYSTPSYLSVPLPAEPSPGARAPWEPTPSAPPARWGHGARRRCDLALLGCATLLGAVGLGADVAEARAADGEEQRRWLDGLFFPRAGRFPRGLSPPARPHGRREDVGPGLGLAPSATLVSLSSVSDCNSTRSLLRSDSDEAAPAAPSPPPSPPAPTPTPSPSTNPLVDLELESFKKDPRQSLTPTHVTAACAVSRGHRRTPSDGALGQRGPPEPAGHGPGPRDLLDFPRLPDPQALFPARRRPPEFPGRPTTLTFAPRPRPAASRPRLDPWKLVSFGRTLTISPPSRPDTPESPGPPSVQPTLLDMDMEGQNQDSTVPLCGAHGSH", "test": "Inhibition of recombinant human MLK2 (1 to 449 residues) at 1 uM using myelin basic protein as substrate incubated for 40 mins in presence of [gamma-33P]-ATP by scintillation counting method relative to control"}, "[9]": {"test": "AUC (0 to infinity) in Sprague-Dawley rat at 10 mg/kg, iv by HPLC-MS analysis", "format": "ADME, organism-based", "design": "dose 10 mg/kg, route intravenous, time infinity", "settings": "in vivo", "summary_of_the_method": "as §1"}, "[10]": {"test_system": "Proto-oncogene tyrosine-protein kinase receptor Ret (Homo sapiens), P07949 [V804L]", "sequence (P07949 whole entry V804L)": "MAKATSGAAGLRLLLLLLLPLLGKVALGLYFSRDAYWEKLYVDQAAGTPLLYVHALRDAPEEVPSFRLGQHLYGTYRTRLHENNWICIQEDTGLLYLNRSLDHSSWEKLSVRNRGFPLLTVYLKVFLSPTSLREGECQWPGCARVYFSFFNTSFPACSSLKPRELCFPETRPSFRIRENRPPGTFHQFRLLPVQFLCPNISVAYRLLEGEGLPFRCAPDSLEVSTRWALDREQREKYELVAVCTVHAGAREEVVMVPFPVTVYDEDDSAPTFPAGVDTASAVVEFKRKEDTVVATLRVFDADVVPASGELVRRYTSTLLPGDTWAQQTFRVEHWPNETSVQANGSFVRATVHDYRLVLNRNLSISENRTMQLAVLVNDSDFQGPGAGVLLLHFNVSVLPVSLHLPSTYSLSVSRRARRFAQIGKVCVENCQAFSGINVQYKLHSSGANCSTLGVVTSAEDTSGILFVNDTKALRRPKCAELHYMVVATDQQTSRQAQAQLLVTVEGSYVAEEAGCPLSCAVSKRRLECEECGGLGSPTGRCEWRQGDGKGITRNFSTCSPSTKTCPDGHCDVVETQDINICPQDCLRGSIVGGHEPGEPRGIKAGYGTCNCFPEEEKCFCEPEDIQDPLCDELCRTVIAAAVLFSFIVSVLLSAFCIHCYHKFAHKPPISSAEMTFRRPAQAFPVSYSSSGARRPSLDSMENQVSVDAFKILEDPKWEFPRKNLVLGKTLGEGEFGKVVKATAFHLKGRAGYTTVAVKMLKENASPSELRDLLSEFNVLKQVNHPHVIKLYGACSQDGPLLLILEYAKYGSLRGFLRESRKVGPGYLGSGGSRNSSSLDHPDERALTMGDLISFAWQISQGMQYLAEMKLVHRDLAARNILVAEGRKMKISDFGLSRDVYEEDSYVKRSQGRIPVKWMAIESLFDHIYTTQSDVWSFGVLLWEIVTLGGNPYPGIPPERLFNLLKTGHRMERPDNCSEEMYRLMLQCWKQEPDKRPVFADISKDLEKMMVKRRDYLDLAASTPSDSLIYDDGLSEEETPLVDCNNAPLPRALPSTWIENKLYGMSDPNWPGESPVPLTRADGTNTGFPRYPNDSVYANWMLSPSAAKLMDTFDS", "test": "Inhibition of recombinant human RET V804L mutant (658 to end residues) at 1 uM using KKKVSRSGLYRSPSMPENLNRPR as substrate incubated for 40 mins in presence of [gamma-33P]-ATP by scintillation counting method relative to control"}, "[11]": {"biological_target": "Myotonin-protein kinase (Homo sapiens) (UniProt Q09013)", "sequence (Q09013 whole entry, the tested form may be a part)": "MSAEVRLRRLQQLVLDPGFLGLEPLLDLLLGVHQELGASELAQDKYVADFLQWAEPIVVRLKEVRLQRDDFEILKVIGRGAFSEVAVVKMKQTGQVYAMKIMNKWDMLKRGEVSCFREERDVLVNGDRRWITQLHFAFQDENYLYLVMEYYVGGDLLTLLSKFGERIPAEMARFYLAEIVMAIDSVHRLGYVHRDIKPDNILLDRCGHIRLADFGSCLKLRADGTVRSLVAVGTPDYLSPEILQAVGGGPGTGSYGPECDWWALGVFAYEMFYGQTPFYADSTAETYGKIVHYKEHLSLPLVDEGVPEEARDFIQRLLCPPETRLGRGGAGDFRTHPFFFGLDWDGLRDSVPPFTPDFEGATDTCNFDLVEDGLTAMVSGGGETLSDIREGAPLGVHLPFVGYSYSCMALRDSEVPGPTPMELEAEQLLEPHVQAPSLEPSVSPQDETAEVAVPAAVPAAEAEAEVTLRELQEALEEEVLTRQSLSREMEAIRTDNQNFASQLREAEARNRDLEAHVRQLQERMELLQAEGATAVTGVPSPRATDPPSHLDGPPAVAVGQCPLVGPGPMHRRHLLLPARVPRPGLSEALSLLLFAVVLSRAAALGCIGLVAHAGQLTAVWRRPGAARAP", "test": "Inhibition of recombinant human DMPK (1 to 549 residues) at 1 uM using KKSRGDYMTMQIG as substrate incubated for 40 mins in presence of [gamma-33P]-ATP by scintillation counting method relative to control", "summary_of_the_method": "(§2)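 Kinase panel profiling at 1 μM performed by Eurofins KinaseProfiler; percent inhibition reported as mean of two independent experiments.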"}, "[12]": {"test_system": "SiHa", "test": "Induction of apoptosis in human SiHa cells assessed as decrease in Bcl2 expression at 40 to 80 nM incubated for 48 hrs by Western blot analysis", "format": "functional, cell-based", "summary_of_the_method": "(§3)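 Cancer cells were exposed to graded concentrations for 48 h, washed three times in PBS and lysed in RIPA buffer. Immunoblots were probed with anti-Rb, anti-phospho-Rb, anti-Ki67 and anti-Bcl-2, each at 1:1000. β-actin served as loading control.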"}, "[13]": {"test_system": "SiHa", "test": "Induction of apoptosis in human SiHa cells assessed as decrease in Ki67 expression at 40 to 80 nM incubated for 48 hrs by Western blot analysis", "format": "functional, cell-based", "summary_of_the_method": "as §3"}, "[14]": {"biological_target": "T1, CDK4/Cyclin D3 (Homo sapiens) (UniProt P11802+P30281)", "test": "Inhibition of recombinant full length human CDK4/Cyclin D3 using Rb-fragmen as substrate at 1 uM incubated for 40 mins by [gamma-33P]-ATP based radiometric assay relative to control", "format": "protein-complex assay", "summary_of_the_method": "as §2"}, "[15]": {"biological_target": "Ephrin type-A receptor 4 (Homo sapiens) (UniProt P54764)", "test": "Inhibition of recombinant human EPhA4 (601 to 892 residues) at 1 uM using poly(Glu, Tyr) 4:1 as substrate incubated for 40 mins in presence of [gamma-33P]-ATP by scintillation counting method relative to control"}, "[16]": {"biological_target": "T1, CDK4/Cyclin D3 (Homo sapiens)", "test": "Inhibition of recombinant human full length CDK4/cyclinD3 at 1 uM using Rb fragment as substrate incubated for 40 mins in presence of [gamma-33P]-ATP by scintillation counting method relative to control", "format": "protein-complex assay"}, "[17]": {"biological_target": "Serine/threonine-protein kinase 32C (Homo sapiens) (UniProt Q86UX6)", "test": "Inhibition of recombinant human full length STK32C at 1 uM using casein as substrate incubated for 40 mins in presence of [gamma-33P]-ATP by scintillation counting method relative to control"}, "[18]": {"test": "Toxicity in BALB/c mouse assessed as effect on blood parameter by measuring eosinophils content at 40 mg/kg, po administered once two days for 4 times by hematology analyzer", "settings": "in vivo"}, "[19]": {"test_system": "Serine/threonine-protein kinase Chk2 (Homo sapiens), O96017 [I157T]", "test": "Inhibition of recombinant human CHK2 I157T mutant (5 to end residues) at 1 uM using KKKVSRSGLYRSP as substrate incubated for 40 mins in presence of [gamma-33P]-ATP by scintillation counting method relative to control", "summary_of_the_method": "as §2"}, "[20]": {"test": "Half life in Sprague-Dawley rat at 10 mg/kg, iv by HPLC-MS analysis", "format": "ADME, organism-based", "settings": "in vivo", "summary_of_the_method": "as §1"}, "[21]": {"test": "Toxicity in NOD/SCID BALB/c mouse xenografted with human SiHa cells assessed as effect on blood parameter by measuring MPV at 40 mg/kg, po administered once two days for 4 times by hematology analyzer", "format": "organism-based", "settings": "in vivo"}, "[22]": {"test_system": "SiHa", "test": "Induction of apoptosis in human SiHa cells assessed as decrease in Bcl2 expression at 40 nM incubated for 48 hrs by Western blot analysis", "format": "functional, cell-based", "summary_of_the_method": "as §3"}, "[23]": {"test": "Toxicity in NOD/SCID BALB/c mouse xenografted with human SiHa cells assessed as body weight at 40 mg/kg, po administered for 21 days", "format": "organism-based", "settings": "in vivo, 504 h", "summary_of_the_method": "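Female NOD/SCID Balb/c mice, 6–8 weeks, implanted subcutaneously in right flank with 2×10^6 SiHa cells in 100 µL medium. At 100 mm³ tumors, randomized (5 mice/group) to daily oral gavage. Body weight monitored every 3 days; study ended day 21.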"}}, "note": "Active and inactive are the calls of the source. The calls are words filed in the database; no cut-off is given here."}
{"molecule": "Cc1ccc(NC(=O)C2(C(=O)Nc3ccc(Nc4ncc(F)c(-c5cc(F)c6nc(C)n(C(C)C)c6c5)n4)cc3)CC2)cc1", "values": [{"measurement": "inhibition", "setting": "[1]", "value": "Active"}, {"measurement": "inhibition", "setting": "[2]", "value": 19, "unit": "%"}, {"measurement": "Activity", "setting": "[3]", "value": "Active"}, {"measurement": "inhibition", "setting": "[4]", "value": 71, "unit": "%"}, {"measurement": "half-life", "setting": "[5]", "value": 3, "unit": "h"}, {"measurement": "inhibition", "setting": "[6]", "value": 16, "unit": "%"}, {"measurement": "inhibition", "setting": "[7]", "value": 48, "unit": "%"}, {"measurement": "inhibition", "setting": "[8]", "value": 2, "unit": "%"}, {"measurement": "AUC(0-inf)", "setting": "[9]", "value": 11000, "unit": "ng·h/mL"}, {"measurement": "inhibition", "setting": "[10]", "value": 42, "unit": "%"}, {"measurement": "inhibition", "setting": "[11]", "value": 10, "unit": "%"}, {"measurement": "Activity", "setting": "[12]", "value": "Active"}, {"measurement": "Activity", "setting": "[13]", "value": "Active"}, {"measurement": "inhibition", "setting": "[14]", "value": 97, "unit": "%"}, {"measurement": "inhibition", "setting": "[15]", "value": 28, "unit": "%"}, {"measurement": "inhibition", "setting": "[16]", "value": 97, "unit": "%"}, {"measurement": "inhibition", "setting": "[17]", "value": 5, "unit": "%"}, {"measurement": "Activity", "setting": "[18]", "value": "Non-Toxic"}, {"measurement": "inhibition", "setting": "[19]", "value": 24, "unit": "%"}, {"measurement": "half-life", "setting": "[20]", "value": 2, "unit": "h"}, {"measurement": "Activity", "setting": "[21]", "value": "Non-Toxic"}]}
{"molecule": "COc1cc2nccc(Oc3ccc(NC(=O)C4(C(=O)Nc5ccc(F)cc5)CC4)cc3)c2cc1OC", "note": "[CABOZANTINIB]", "values": [{"measurement": "Activity", "setting": "[22]", "value": "Active"}, {"measurement": "Activity", "setting": "[23]", "value": "Non-Toxic"}]}
